From ChEMBL document CHEMBL1138243, “Design of mechanism-based inhibitors of transthyretin amyloidosis: studies with biphenyl ethers and new structural templates” (J Med Chem, 2007) come the findings set out here.

The source made the active and inactive calls. The calls are words filed in the database; no cut-off is given here.

The nature of assay [1]: Cytotoxicity against TTR-induced […] cells assessed as viability at 50 uM after 72 hrs. The class given is functional. Conditions: Mus musculus, N2a, read-out: Activity.
For assay [2], the target named is T1, Transthyretin (Homo sapiens, UniProt P02766). In words: Inhibition of transthyretin fibril formation assessed as turbidity at 21.6 uM at pH 4.4 after 3 hrs. The assay is classed as functional. Summed up:
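Kinetics run with 7.2 µM TTR plus 21.6 µM inhibitor at pH 4.4, 37 °C. Turbidity at 340 nm was followed for 3 h. Initial fibrillization rate came from the linear slope of A340 versus time. Three experiments in triplicate.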

Assay [3] deals with T1, Transthyretin. In words: Inhibition of fibril elongation of preformed transthyretin at […] after 72 hrs by turbidity assay. The class given is functional.
The target in assay [4] is T1, Transthyretin. Briefly: Inhibition of transthyretin fibril formation at pH 4.4 at 50 uM. The assay is classed as functional. Also on record: scale not given: the % may be the effect or the level left.
A further assay relates to Neuro2a. In words: Cytotoxicity against […] cells at 50 uM. The assay is classed as functional, cell-based. Conditions: Mus musculus.
Assay [5] concerns the target T1, Transthyretin. In words: Stabilization of urea-induced transthyretin dissociation at 5.4 uM at pH 7.2 after 1 hr relative to control.
The target of assay [6] is T1, Transthyretin. Briefly: Inhibition of transthyretin amyloidosis assessed as fibril formation at 21.6 uM at pH 4.4 relative to control. The class given is functional. Also on record: scale not given: the % may be the effect or the level left. In a few lines: (§1)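 WT TTR tetramer (7.2 µM) in pH 7 phosphate/KCl/EDTA was preincubated 1 h at 25 °C with inhibitor (7.2 or 21.6 µM; 1:1 or 1:3) in 1% DMSO. It was then diluted with pH 4.4 acetate/KCl/EDTA buffer and held stagnant 72 h at 37 °C. Turbidity was read at 340 nm as % fibril formation versus untreated (100%). Mean of five experiments.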

The target in assay [7] is T1, Transthyretin. In words: Inhibition of transthyretin amyloidosis assessed as fibril formation at 7.2 uM at pH 4.4 relative to control. The assay is classed as functional. Also on record: scale not given: the % may be the effect or the level left. Summed up: as §1
Assay [8] addresses T1, Transthyretin. In words: Stabilization of urea-induced transthyretin dissociation at 5.4 uM at pH 7.2 after […] relative to control.
Assay [9] addresses T1, Transthyretin. Briefly: Binding affinity to transthyretin at pH 4.4. In a few lines:
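Kd at pH 4.4 measured by fluorescence titration of TTR. Data were fitted to the Adair equation for two binding sites, giving Kd1 and Kd2. Experiments were run in triplicate.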

Assay [10] addresses T1, Transthyretin. In words: Inhibition of transthyretin fibril formation at pH 4.4. The class given is functional.

For the compound `O=C(O)c1ccc(Oc2ccc(Cl)cc2Cl)c(O)c1`, in assay [1], the viability at 50 µM turned out to be 86%. Further, at Transthyretin [2], the inhibition was greater than 80%. Moreover, the outcome at Transthyretin [3] was Active. Also, the Activity on Transthyretin [4] is 0%; in the assay with Neuro2a, “Not toxic”; at Transthyretin [5], 21%; at Transthyretin [6] it was 13.3%; on Transthyretin [7] it was 29%.
For the compound `O=C(O)c1ccc(Oc2ccccc2)c(O)c1`, the Activity was less than 5% at Transthyretin [8]; 5% on Transthyretin [4]; “Not toxic” with Neuro2a; 5% at Transthyretin [6]; 32% at Transthyretin [7]. Further, the dissociation constant Kd on Transthyretin [9] (read-out: Kd) stood at 0.027 µM. The viability at 50 µM in [1] was 86%. The inhibition at Transthyretin [2] was greater than 80%. For the same compound, the outcome at Transthyretin [3] was Active. Besides, half-maximal inhibition at Transthyretin [10] (IC50) required 3.18 µM.
With `COc1cc(CCl)ccc1Oc1ccccc1`, the Activity at Transthyretin [8] was less than 5%; on Transthyretin [4] it was 0%; with Neuro2a it was “Not toxic”; on Transthyretin [6], 0%; at Transthyretin [7], 25%. Also, the Kd result at Transthyretin [9] was “Active”. For the same compound, the viability at 50 µM in [1] was 86%. The inhibition at Transthyretin [2] was greater than 80%. The result on Transthyretin [3] was Active.
The compound `COc1cc(C(=O)O)ccc1Oc1ccccc1` had an Activity at Transthyretin [4] of 40%. This compound also came in with a concentration for half-maximal inhibition (IC50) on Transthyretin [10] of 41 µM.

What is called inhibition is the percentage by which the read-out fell short of the control. The term Kd denotes a measure of binding affinity in units of concentration. One may read the IC50 as the concentration needed to halve the response being measured.
